Assay results gathered from unrelated publications.
Compare with care: the assays were run in different laboratories.
Target: Proto-oncogene tyrosine-protein kinase Src (SRC, Homo sapiens, UniProt P12931)

Compound	assay	setting	measurement	value
O=c1[nH]c2ccccc2n1C1CCN(Cc2ccc(-c3[nH]c4cc5ncnc5cc4nc3-c3ccccc3)cc2)CC1	cell-free assay	0.5 µM	remaining signal	103%
Cn1cc(-c2cc(F)cc(N3CCn4c(cc5c4CCCC5)C3=O)c2CO)cc(Nc2ccc(N3CCN(C4COC4)CC3)cn2)c1=O	enzyme activity, inhibitor	0.1 µM	inhibition	13%
O=C1c2c(O)cc(O)cc2OC(c2ccc(O)c(O)c2)C1O (stereo not drawn)	enzyme activity, inhibitor	80 µM	inhibition	53%
COc1ncccc1-c1cnn2ccc(N3CCN(C(=O)OC(C)C)CC3)nc12	binding, competition with immobilised ligand	1 µM	remaining binding	100%
c1ccc(C(NCCNC(c2ccccc2)c2ccccc2)c2ccccc2)cc1	enzyme activity, inhibitor	10 µM	inhibition	-24%
Cn1cc(-c2cccc(N3CCc4c(sc5c4CC(C)(C)C5)C3=O)c2CO)cc(Nc2ccncn2)c1=O	enzyme activity, inhibitor	1 µM	inhibition	39%
CC(C)(C)c1cc(C=C(C#N)C#N)cc(Br)c1O	enzyme activity, inhibitor	0.5 µM	remaining activity	87.4%
C[C@H](C(=O)N[C@H]1COc2ccccc2[C@@H]1S(C)(=O)=O)c1ccc(F)cc1	enzyme activity, inhibitor	10 µM	inhibition	-5%
C#Cc1n[nH]c2c(-c3cn(C(C)c4ccccn4)c(=O)[nH]c3=O)cc(F)cc12 (stereo not drawn)	enzyme activity, inhibitor	1 µM	inhibition	9.4%
Nc1ncc(-c2nc(N3CCOCC3)nc(N3CCOCC3)n2)c(C(F)F)n1	binding, competition with immobilised ligand	10 µM	remaining binding	57%
Cn1cncc1[C@](O)(COc1ccc(C#N)cc1-c1ccc(OC(F)(F)F)cc1)c1ccc(C#N)cc1	cell-free assay, competition with immobilised ligand	1 µM	remaining binding	81%
Cc1nn(C)cc1-c1nc2c(N3CCN(Cc4ccc(Cl)cc4)CC3)c(Cl)cnc2[nH]1	binding, competition with immobilised ligand	1 µM	remaining binding	100%
